In ChEMBL document CHEMBL3526048, “In vitro metabolism of rivoglitazone, a novel peroxisome proliferator-activated receptor γ agonist, in rat, monkey, and human liver microsomes and freshly isolated hepatocytes” (Drug Metab Dispos, 2011) one finds Drug metabolism data, which are given here for one compound.

Series [1] is described as follows: Drug metabolism in monkey hepatocytes assessed as formation of 2-mercapto-3-(4-((6-methoxy-1-methyl-1H-benzo[d]imidazol-2-yl)methoxy)phenyl)propanamide at 30 uM after 3 hrs by radio-HPLC/LC-MS/MS analysis in presence of NADPH-generating system and NADPH-generating system/SAM. The conditions noted are these: cynomolgus monkey.
A further series deals with T1, Cytochrome P450 2C8 (Homo sapiens, UniProt P10632).
T1 sequence (P10632 whole entry): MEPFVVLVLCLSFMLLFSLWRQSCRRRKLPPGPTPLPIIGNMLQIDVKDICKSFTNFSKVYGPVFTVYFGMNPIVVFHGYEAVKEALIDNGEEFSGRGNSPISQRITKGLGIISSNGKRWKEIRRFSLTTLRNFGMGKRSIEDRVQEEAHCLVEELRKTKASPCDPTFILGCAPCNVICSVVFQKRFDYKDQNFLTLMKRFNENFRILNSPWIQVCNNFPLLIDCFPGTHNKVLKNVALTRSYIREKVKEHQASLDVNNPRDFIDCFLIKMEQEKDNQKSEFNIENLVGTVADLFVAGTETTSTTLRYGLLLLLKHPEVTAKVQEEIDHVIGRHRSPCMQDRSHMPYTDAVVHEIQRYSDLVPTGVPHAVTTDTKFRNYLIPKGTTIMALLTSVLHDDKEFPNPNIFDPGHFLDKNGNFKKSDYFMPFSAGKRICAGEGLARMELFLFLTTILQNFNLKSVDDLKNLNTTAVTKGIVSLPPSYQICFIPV
The experiment in a line: Activity of human CYP2C8 expressed in microsomes isolated from baculovirus infected insect cell assessed as enzyme-mediated 2-((4-((2,4-dioxothiazolidin-5-yl)methyl)phenoxy)methyl)-1-methyl-1H-benzo[d]imidazol-6-yl hydrogen sulfate formation at 20 uM after 2 hrs by radio-HPLC/LC-MS/MS analysis. It is filed as ADME. In short, it runs like this: (§1)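 Baculovirus/insect-cell microsomes expressing single human CYPs, 1 mg/ml protein, with 50 mM potassium phosphate (pH 7.4) or 100 mM Tris-HCl (pH 7.5). NADPH-generating system: 2 mM NADP⁺, 20 mM glucose 6-phosphate, 2 units/ml G6PDH, 10 mM MgCl₂. [¹⁴C]rivoglitazone at 20 μM, 2 h at 37°C with shaking. Control used insect-cell control supersomes. Stopped with acetonitrile; supernatant concentrated under nitrogen; metabolites analysed by radio-HPLC, LC-MS and LC-MS/MS.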

In series [2] the target is T2, UDP-glucuronosyltransferase 2B4 (Homo sapiens, UniProt P06133).
T2 sequence (P06133 whole entry): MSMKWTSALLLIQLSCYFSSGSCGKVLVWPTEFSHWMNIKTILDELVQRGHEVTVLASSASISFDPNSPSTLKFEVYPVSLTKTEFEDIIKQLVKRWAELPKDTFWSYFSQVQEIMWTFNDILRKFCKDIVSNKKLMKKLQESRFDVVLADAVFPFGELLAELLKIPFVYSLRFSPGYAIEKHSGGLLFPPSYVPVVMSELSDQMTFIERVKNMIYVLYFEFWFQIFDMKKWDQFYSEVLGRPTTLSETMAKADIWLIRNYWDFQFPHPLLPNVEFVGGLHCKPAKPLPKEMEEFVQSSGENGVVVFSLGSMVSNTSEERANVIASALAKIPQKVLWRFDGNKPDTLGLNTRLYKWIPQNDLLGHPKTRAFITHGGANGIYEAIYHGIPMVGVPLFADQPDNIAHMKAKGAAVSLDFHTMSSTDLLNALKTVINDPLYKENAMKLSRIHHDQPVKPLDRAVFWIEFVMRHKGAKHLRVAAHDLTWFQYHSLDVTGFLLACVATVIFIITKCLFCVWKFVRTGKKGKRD
Description: Activity of human UGT2B4 expressed in microsomes isolated from baculovirus infected insect cell assessed as enzyme-mediated (2S,3S,4S,5R,6R)-3,4,5-trihydroxy-6-(5-(4-((6-methoxy-1-methyl-1H-benzo[d]imidazol-2-yl)methoxy)benzyl)-2,4-dioxothiazolidin-3-yl)tetrahydro-2H-pyran-2-carboxylic acid formation at 20 uM after 4 hrs by radio-HPLC/LC-MS/MS analysis in presence of UDPGA. It is filed as ADME.

Series [3] has as its target T3, Cytochrome P450 2C19 (Homo sapiens, UniProt P33261). The experiment in a line: Activity of human CYP2C19 expressed in microsomes isolated from baculovirus infected insect cell assessed as enzyme-mediated (2S,3S,4S,5R,6R)-6-((1-carboxy-2-(4-((6-methoxy-1-methyl-1H-benzo[d]imidazol-2-yl)methoxy)phenyl)ethylthio)carbonylamino)-3,4,5-trihydroxytetrahydro-2H-pyran-2-carboxylic acid formation at 20 uM after 2 hrs by radio-HPLC/LC-MS/MS analysis in presence of NADPH-generating system/SAM. It is filed as ADME.

The target in series [4] is T4, UDP-glucuronosyltransferase 1A10 (Homo sapiens, UniProt Q9HAW8).
T4 sequence (Q9HAW8 whole entry): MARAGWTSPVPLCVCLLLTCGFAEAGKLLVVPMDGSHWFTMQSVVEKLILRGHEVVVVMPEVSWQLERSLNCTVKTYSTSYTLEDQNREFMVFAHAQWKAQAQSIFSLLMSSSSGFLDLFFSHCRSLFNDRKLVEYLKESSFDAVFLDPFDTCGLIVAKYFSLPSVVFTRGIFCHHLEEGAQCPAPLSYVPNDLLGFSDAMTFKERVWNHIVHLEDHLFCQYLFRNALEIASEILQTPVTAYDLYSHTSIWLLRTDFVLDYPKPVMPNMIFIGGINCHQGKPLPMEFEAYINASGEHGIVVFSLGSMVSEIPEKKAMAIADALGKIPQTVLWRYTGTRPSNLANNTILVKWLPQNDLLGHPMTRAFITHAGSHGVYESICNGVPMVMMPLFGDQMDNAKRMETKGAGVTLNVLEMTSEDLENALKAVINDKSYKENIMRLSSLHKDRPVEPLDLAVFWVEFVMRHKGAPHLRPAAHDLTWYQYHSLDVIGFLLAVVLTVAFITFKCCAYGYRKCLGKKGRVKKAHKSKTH
Description: Activity of human UGT1A10 expressed in microsomes isolated from baculovirus infected insect cell assessed as enzyme-mediated (2S,3S,4S,5R,6R)-6-((1-carboxy-2-(4-((6-methoxy-1-methyl-1H-benzo[d]imidazol-2-yl)methoxy)phenyl)ethylthio)carbonylamino)-3,4,5-trihydroxytetrahydro-2H-pyran-2-carboxylic acid formation at 20 uM after 4 hrs by radio-HPLC/LC-MS/MS analysis in presence of UDPGA. In kind it is ADME. In short, it runs like this:
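Alamethicin (50 μg/mg protein, 15 min on ice) pretreated expressed human UGT microsomes (1 mg/ml protein) from baculovirus-infected insect cells. Incubation with [¹⁴C]rivoglitazone (20 μM) in 100 mM Tris-HCl (pH 7.5) with 10 mM MgCl₂, started by 5 mM UDPGA, 4 h at 37°C with shaking. UGT insect-cell control supersomes were run alongside. Acetonitrile stop, concentrated supernatant analysed by radio-HPLC, LC-MS and LC-MS/MS.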

Series [5] concerns the target T3, Cytochrome P450 2C19. Description: Activity of human CYP2C19 expressed in microsomes isolated from baculovirus infected insect cell assessed as enzyme-mediated 5-(4-((6-hydroxy-1-methyl-1H-benzo[d]imidazol-2-yl)methoxy)benzyl)thiazolidine-2,4-dione formation at 20 uM after 2 hrs by radio-HPLC/LC-MS/MS analysis in presence of NADPH-generating system and NADPH-generating system/SAM. It is filed as ADME. In short, it runs like this:
as §1

The structures appear in SMILES notation.

T3 sequence (P33261 whole entry): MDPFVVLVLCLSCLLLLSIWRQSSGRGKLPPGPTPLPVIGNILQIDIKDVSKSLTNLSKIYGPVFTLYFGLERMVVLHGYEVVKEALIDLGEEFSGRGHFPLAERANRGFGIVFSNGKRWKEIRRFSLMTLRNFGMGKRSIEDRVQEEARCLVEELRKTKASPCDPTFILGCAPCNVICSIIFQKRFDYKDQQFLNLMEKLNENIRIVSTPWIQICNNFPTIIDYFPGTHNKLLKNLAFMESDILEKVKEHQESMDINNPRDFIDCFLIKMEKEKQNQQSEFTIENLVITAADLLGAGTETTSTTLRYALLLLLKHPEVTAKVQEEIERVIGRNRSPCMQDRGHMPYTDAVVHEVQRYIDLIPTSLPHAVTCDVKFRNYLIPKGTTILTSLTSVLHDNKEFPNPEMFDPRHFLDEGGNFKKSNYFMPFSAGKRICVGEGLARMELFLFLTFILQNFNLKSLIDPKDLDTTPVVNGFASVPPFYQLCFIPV

As for `COc1ccc2nc(COc3ccc(C[14CH]4SC(=O)NC4=O)cc3)n(C)c2c1.Cl` (racemic), the Drug metabolism result in series [1] is reported as “metabolite_not_detected”; at Cytochrome P450 2C8, “metabolite_not_detected”; in series [2], “metabolite_not_detected”; at Cytochrome P450 2C19 [3], “metabolite_not_detected”; in series [4] it was “metabolite_not_detected”; on Cytochrome P450 2C19 [5], “metabolite_detected”.
